Assay results as given in ChEMBL document CHEMBL1158762, “Antineoplastic agents. 534. isolation and structure of sansevistatins 1 and 2 from the African Sansevieria ehrenbergii” (2005).
In brackets after ≈: the same amount, converted by molar mass. Activity calls are given as the source filed them. The calls are words filed in the database; no cut-off is given here.

Legend:
Cryptococcus neoformans [1] = experiment: Antimicrobial activity against Cryptococcus neoformans ATCC 90112 by broth micro dilution assay; type: functional
Candida albicans [2] = experiment: Antimicrobial activity against Candida albicans ATCC 90028 by broth micro dilution assay; type: functional
BXPC-3 = experiment: Growth inhibition of humanBxPC3 cells after 48 hrs; type: functional; conditions: Homo sapiens, BXPC-3, 48 h
How it was run: (§1)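 NCI sulforhodamine B assay. Cells in RPMI1640 with 5% fetal bovine serum were seeded and incubated 24 h, then exposed to serial dilutions for 48 h. Plates were TCA-fixed, SRB-stained and read for optical density. GI50 is the concentration giving 50% reduction in net protein increase, calculated from OD data.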

P388 = experiment: Growth inhibition of mouse P388 cells after 48 hrs; type: functional; conditions: P388, 48 h, read-out: ED50 (the source's name)
How it was run: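 Murine P388 leukemia cells were preincubated 24 h in Fisher medium with 10% horse serum, then exposed to serial compound dilutions for 48 h. Cells were counted on an electronic particle counter, and ED50 for growth inhibition was calculated from the counts.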

Staphylococcus aureus = experiment: Antimicrobial activity against Staphylococcus aureus at 64 ug/mL by broth micro dilution assay; type: functional, organism-based
Enterococcus faecalis = experiment: Antimicrobial activity against Enterococcus faecalis at 64 ug/mL by broth micro dilution assay; type: functional, organism-based
KM-20L2 = experiment: Growth inhibition of human KM20L2 cells after 48 hrs; type: functional; conditions: KM-20L2, 48 h; how it was run: as §1
NCI-H460 = experiment: Growth inhibition of human NCI-H460 cells after 48 hrs; type: functional; conditions: NCI-H460, 48 h; how it was run: as §1
Neisseria gonorrhoeae = experiment: Antimicrobial activity against Neisseria gonorrhoeae at 64 ug/mL by broth micro dilution assay; type: functional, organism-based
DU-145 = experiment: Growth inhibition of human DU145 cells after 48 hrs; type: functional; conditions: DU-145, 48 h; how it was run: as §1
[3] = system: Stenotrophomonas maltophilia; experiment: Antimicrobial activity against Stenotrophomonas maltophilia at 64 ug/mL by broth micro dilution assay; type: functional, organism-based
SF-268 = experiment: Growth inhibition of human SF268 cells after 48 hrs; type: functional; conditions: SF-268, 48 h; how it was run: as §1
MCF7 = experiment: Growth inhibition of human MCF7 cells after 48 hrs; type: functional; conditions: MCF7, 48 h; how it was run: as §1
Micrococcus luteus [4] = experiment: Antimicrobial activity against Micrococcus luteus presque Isle 456 at 64 ug/mL by broth micro dilution assay; type: functional, organism-based
Escherichia coli = experiment: Antimicrobial activity against Escherichia coli at 64 ug/mL by broth micro dilution assay; type: functional, organism-based
Enterobacter cloacae = experiment: Antimicrobial activity against Enterobacter cloacae at 64 ug/mL by broth micro dilution assay; type: functional, organism-based
Streptococcus pneumoniae [5] = experiment: Antimicrobial activity against Streptococcus pneumoniae ATCC 6303 at 64 ug/mL by broth micro dilution assay; type: functional, organism-based
Micrococcus luteus [6] = experiment: Antimicrobial activity against Micrococcus luteus presque Isle 456 by broth micro dilution assay; type: functional
How it was run: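 NCCLS broth microdilution. Compounds reconstituted in a small volume of sterile DMSO and diluted in the appropriate medium immediately before testing. MIC read as the lowest concentration giving no visible growth (optically clear). Assays repeated on separate days.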

Streptococcus pneumoniae [7] = experiment: Antimicrobial activity against Streptococcus pneumoniae ATCC 6303 by broth micro dilution assay; type: functional
Candida albicans [8] = experiment: Antimicrobial activity against Candida albicans ATCC 90028 at 64 ug/mL by broth micro dilution assay; type: functional, organism-based
Cryptococcus neoformans [9] = experiment: Antimicrobial activity against Cryptococcus neoformans ATCC 90112 at 64 ug/mL by broth micro dilution assay; type: functional, organism-based

Compound | MIC (Cryptococcus neoformans [1]) [µg/mL] | MIC (Candida albicans [2]) [µg/mL] | GI50 (BXPC-3) [µg/mL] | EC50 (P388) [µg/mL] | Activity (Staphylococcus aureus) | Activity (Enterococcus faecalis) | GI50 (KM-20L2) [µg/mL] | GI50 (NCI-H460) [µg/mL] | Activity (Neisseria gonorrhoeae) | GI50 (DU-145) [µg/mL] | Activity [3] | GI50 (SF-268) [µg/mL] | GI50 (MCF7) [µg/mL] | Activity (Micrococcus luteus [4]) | Activity (Escherichia coli) | Activity (Enterobacter cloacae) | Activity (Streptococcus pneumoniae [5]) | MIC (Streptococcus pneumoniae [7]) [µg/mL] | other results
C[C@@H]1CC[C@@]2(OC1)O[C@H]1C[C@H]3[C@@H]4CC=C5C[C@@H](O[C@@H]6O[C@H](CO)[C@@H](O[C@@H]7OC[C@@H](O)[C@H](O)[C@H]7O)[C@H](O)[C@H]6O[C@@H]6O[C@@H](C)[C@H](O)[C@@H](O)[C@H]6O)CC[C@]5(C)[C@H]4CC[C@]3(C)[C@H]1[C@@H]2C | 2 (≈ 2.34 µM) | 4 (≈ 4.68 µM) | 1.7 (≈ 1.99 µM) | 2.6 (≈ 3.04 µM) | inactive | inactive | 0.5 (≈ 0.585 µM) | 1.2 (≈ 1.4 µM) | inactive | 1.1 (≈ 1.29 µM) | inactive | 1.3 (≈ 1.52 µM) | 1.4 (≈ 1.64 µM) | inactive | inactive | inactive | inactive |  | 
C[C@@H]1CC[C@@]2(OC1)O[C@H]1C[C@H]3[C@@H]4CC=C5C[C@@H](O[C@@H]6O[C@H](CO)[C@@H](O[C@@H]7O[C@@H](C)[C@H](O)[C@@H](O)[C@H]7O)[C@H](O)[C@H]6O[C@@H]6O[C@@H](C)[C@H](O)[C@@H](O)[C@H]6O)CC[C@]5(C)[C@H]4CC[C@]3(C)[C@H]1[C@@H]2C [DIOSCIN] | 1 (≈ 1.15 µM) | 2 (≈ 2.3 µM) | 1.1 (≈ 1.27 µM) | 1.5 (≈ 1.73 µM) | inactive | inactive | 1.6 (≈ 1.84 µM) | 1.6 (≈ 1.84 µM) | inactive | 1.6 (≈ 1.84 µM) | inactive | 1.2 (≈ 1.38 µM) | 1.6 (≈ 1.84 µM) |  | inactive | inactive |  | 32 (≈ 36.8 µM) | MIC (Micrococcus luteus [6]): 4 µg/mL (≈ 4.6 µM)
C[C@@H]1CC[C@@]2(OC1)O[C@H]1C[C@H]3[C@@H]4CC=C5C[C@@H](O)CC[C@]5(C)[C@H]4CC[C@]3(C)[C@H]1[C@@H]2C [DISOGENIN] |  |  | > 10 | 4.3 (≈ 10.4 µM) | inactive | inactive | > 10 | > 10 | inactive | 8.5 (≈ 20.5 µM) | inactive | > 10 | > 10 |  | inactive | inactive | inactive |  | MIC (Micrococcus luteus [6]): 32 µg/mL (≈ 77.2 µM); Activity (Candida albicans [8]): inactive; Activity (Cryptococcus neoformans [9]): inactive
C[C@@H]1CC[C@@]2(OC1)O[C@H]1C[C@H]3[C@@H]4CC=C5C[C@@H](O[C@@H]6O[C@H](CO)[C@@H](O)[C@H](O)[C@H]6O[C@@H]6O[C@@H](C)[C@H](O)[C@@H](O)[C@H]6O)CC[C@]5(C)[C@H]4CC[C@]3(C)[C@H]1[C@@H]2C [OPHIOPOGONIN C] | 1 (≈ 1.38 µM) | 2 (≈ 2.77 µM) | 1.8 (≈ 2.49 µM) | 1.5 (≈ 2.07 µM) | inactive | inactive | 1.7 (≈ 2.35 µM) | 1.8 (≈ 2.49 µM) | inactive | 1.6 (≈ 2.21 µM) | inactive | 1.8 (≈ 2.49 µM) | 2 (≈ 2.77 µM) | inactive | inactive | inactive |  | 16 (≈ 22.1 µM) | 
C[C@@H]1CC[C@@]2(OC1)O[C@H]1C[C@H]3[C@@H]4[C@H](O)C=C5C[C@@H](O[C@@H]6O[C@H](CO)[C@@H](O)[C@H](O)[C@H]6O[C@@H]6O[C@@H](C)[C@H](O)[C@@H](O)[C@H]6O)CC[C@]5(C)[C@H]4CC[C@]3(C)[C@H]1[C@@H]2C [SANSEVIERIN A] | 64 (≈ 86.6 µM) | 64 (≈ 86.6 µM) | > 10 | > 10 | inactive | inactive | > 10 | > 10 | inactive | > 10 | inactive | > 10 | > 10 | inactive | inactive | inactive | inactive |  | 
C=C1CC[C@@]2(OC1)O[C@H]1C[C@H]3[C@@H]4CC=C5C[C@@H](O[C@@H]6O[C@H](CO)[C@@H](O[C@@H]7O[C@@H](C)[C@H](O)[C@@H](O)[C@H]7O)[C@H](O)[C@H]6O[C@@H]6O[C@@H](C)[C@H](O)[C@@H](O)[C@H]6O)CC[C@]5(C)[C@H]4CC[C@]3(C)[C@H]1[C@@H]2C [SANSEVISTATIN 1] | 1 (≈ 1.15 µM) | 2 (≈ 2.31 µM) | 1.1 (≈ 1.27 µM) | 1.6 (≈ 1.85 µM) | inactive | inactive | 0.47 (≈ 0.542 µM) | 0.43 (≈ 0.496 µM) | inactive | 1 (≈ 1.15 µM) | inactive | 1.3 (≈ 1.5 µM) | 1.1 (≈ 1.27 µM) | inactive | inactive | inactive | inactive |  | 
C[C@@H]1CC[C@@]2(OC1)O[C@H]1C[C@H]3[C@@H]4CC=C5C[C@@H](O[C@@H]6O[C@H](CO)[C@@H](O[C@@H]7OC[C@H](O)[C@H](O)[C@H]7O)[C@H](O)[C@H]6O[C@@H]6O[C@@H](C)[C@H](O)[C@@H](O)[C@H]6O)CC[C@]5(C)[C@H]4CC[C@]3(C)[C@H]1[C@@H]2C [SANSEVISTATIN 2] | 1 (≈ 1.17 µM) |  | 0.93 (≈ 1.09 µM) | 1.7 (≈ 1.99 µM) | inactive | inactive | 0.22 (≈ 0.257 µM) | 0.26 (≈ 0.304 µM) | inactive | 0.42 (≈ 0.491 µM) | inactive | 0.68 (≈ 0.795 µM) | 0.62 (≈ 0.725 µM) | inactive | inactive | inactive |  | 32 (≈ 37.4 µM) | Activity (Candida albicans [8]): inactive
